Test results reported in ChEMBL document CHEMBL1125399, “Perfluorocarbon-based antidiabetic agents” (1992).

Key:
Mus musculus [1] = assay: Effect on the mean liver weight of mice on day 1 (pre) of swiss CD-1 mice (charles river), in groups of six dosed orally once per day for 4 days with 50 mg/kg of compound; expressed as mg/10 g body weight; format: functional; details: route oral
Mus musculus [2] = assay: Effect on the mean heart weight of mice on day 1 (pre) of swiss CD-1 mice (charles river), in groups of six dosed orally once per day for 4 days with 50 mg/kg of compound; expressed as mg/10 g body weight; format: functional; details: route oral
Mus musculus [3] = species: Mus musculus; assay: Percent plasma glucose concentration of drug treated mice (ob/ob) relative to vehicle control animals; format: functional
Procedure, shortened: (§1)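 Female ob/ob mice, 10 weeks old, fed ad libitum, in groups of 7–11. Dosed po once daily for 4 days in 0.5% methyl cellulose vehicle. Decapitated the next morning; 0.1 mL blood into saline with Trasylol and EDTA; plasma glucose by autoanalyzer. Reciprocal-transformed (y = 160/x) harmonic mean given as % of vehicle. Bonferroni-adjusted comparisons.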

Mus musculus [4] = assay: Effect on the mean body weight of mice on day 5 (post) of swiss CD-1 mice (charles river), in groups of six dosed orally once per day for 4 days with 50 mg/kg of compound; format: functional; details: route oral
Procedure, shortened: (§2)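 Swiss CD-1 mice (20–25 g) in groups of six; vehicle controls in three cages of three. Compound 50 mg/kg or vehicle (2% Tween 80/saline) given by gavage each afternoon for 4 consecutive days. Body weight taken before dosing (day 1) and on the morning of day 5. Mice were then killed under halothane and heart and liver weighed, per 10 g body weight. Bonferroni t test.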

Mus musculus [5] = assay: Effect on the mean body weight of mice on day 1 (pre) of swiss CD-1 mice (charles river), in groups of six dosed orally once per day for 4 days with 50 mg/kg of compound; format: functional; details: route oral; procedure, shortened: as §2
Mus musculus [6] = assay: Percent plasma glucose concentration of drug treated mice (ob/ob) relative to vehicle control animals following 75 mg/kg administration.; format: functional; procedure, shortened: as §1
Mus musculus [7] = assay: Effect on the mean body weight of mice on day 1 (pre) of swiss CD-1 mice (charles river), in groups of six dosed orally once per day for 4 days with 50 mg/kg of compound; […]; format: functional; details: route oral
Mus musculus [8] = assay: Percent plasma glucose concentration of drug treated mice (ob/ob) relative to vehicle control animals was determined at the dose of 75 mg/kg

## O=C(Nc1ccc(Cc2nn[nH]n2)cc1)C(F)(F)C(F)(F)C(F)(F)C(F)(F)C(F)(F)C(F)(F)C(F)(F)F
Mus musculus [1]
  Liver weight: 1.25 g 10g-1
Mus musculus [2]
  Heart weight: 39 mg 10g-1
Mus musculus [3]
  Activity: 66%
Mus musculus [4]
  Body weight: 31.4 g
Mus musculus [5]
  Body weight: 30.5 g

## Cl.Nc1ccc(Cc2nn[nH]n2)cc1
Mus musculus [1]
  Liver weight: 0.591 g 10g-1
Mus musculus [2]
  Heart weight: 43 mg 10g-1
Mus musculus [6]
  Activity: 93%
Mus musculus [7]
  Body weight: 29.8 g
Mus musculus [4]
  Body weight: 30.1 g

## CCCCCCCC(=O)NNC(=O)C(F)(F)C(F)(F)C(F)(F)C(F)(F)C(F)(F)C(F)(F)C(F)(F)F
Mus musculus [1]
  Liver weight: 1.44 g 10g-1
Mus musculus [2]
  Heart weight: 37 mg 10g-1
Mus musculus [6]
  Activity: 74%
Mus musculus [4]
  Body weight: 30.6 g
Mus musculus [5]
  Body weight: 30.6 g

## FC(F)(F)C(F)(F)C(F)(F)C(F)(F)C(F)(F)C(F)(F)C(F)(F)CNc1ccc(Cc2nn[nH]n2)cc1
Mus musculus [1]
  Liver weight: 0.856 g 10g-1
Mus musculus [2]
  Heart weight: 39 mg 10g-1
Mus musculus [6]
  Activity: 57%
Mus musculus [4]
  Body weight: 31.2 g
Mus musculus [5]
  Body weight: 30.3 g

## CCCCN(Cc1ccccc1)C(=O)C(F)(F)C(F)(F)C(F)(F)C(F)(F)C(F)(F)C(F)(F)C(F)(F)F
Mus musculus [1]
  Liver weight: 1.18 g 10g-1
Mus musculus [2]
  Heart weight: 40 mg 10g-1
Mus musculus [6]
  Activity: 61%
Mus musculus [4]
  Body weight: 31.1 g
Mus musculus [5]
  Body weight: 30.8 g

## O=C(Nc1ccc(Cc2nn[n-]n2)cc1)C(F)(F)C(F)(F)C(F)(F)F.[Na+]
Mus musculus [8]
  Activity: 67%

## CN(C(=O)C(F)(F)C(F)(F)C(F)(F)C(F)(F)C(F)(F)C(F)(F)C(F)(F)F)c1ccc(Cc2nnnn2C)cc1
Mus musculus [1]
  Liver weight: 0.942 g 10g-1
Mus musculus [2]
  Heart weight: 41 mg 10g-1
Mus musculus [3]
  Activity: 67%
Mus musculus [4]
  Body weight: 31.1 g
Mus musculus [5]
  Body weight: 29.9 g

## O=C(Nc1ccc(Cc2nnn(Cc3ccccc3)n2)cc1)C(F)(F)C(F)(F)C(F)(F)C(F)(F)C(F)(F)C(F)(F)C(F)(F)F
Mus musculus [1]
  Liver weight: 0.787 g 10g-1
Mus musculus [2]
  Heart weight: 41 mg 10g-1
Mus musculus [3]
  Activity: 68%
Mus musculus [4]
  Body weight: 31.4 g
Mus musculus [5]
  Body weight: 30.3 g

## CCCCCCC(F)(F)C(=O)Nc1ccc(Cc2nn[nH]n2)cc1
Mus musculus [1]
  Liver weight: 0.671 g 10g-1
Mus musculus [2]
  Heart weight: 43 mg 10g-1
Mus musculus [6]
  Activity: 80%
Mus musculus [4]
  Body weight: 31.7 g
Mus musculus [5]
  Body weight: 30.4 g

## O=C(N(Cc1ccccc1)c1ccc(Cc2nn[nH]n2)cc1)C(F)(F)C(F)(F)C(F)(F)C(F)(F)C(F)(F)C(F)(F)C(F)(F)C(F)(F)F
Mus musculus [1]
  Liver weight: 1.11 g 10g-1
Mus musculus [2]
  Heart weight: 39 mg 10g-1
Mus musculus [3]
  Activity: 55%
Mus musculus [4]
  Body weight: 31.3 g
Mus musculus [5]
  Body weight: 29.8 g

## O=C(Nc1ccncc1)C(F)(F)C(F)(F)C(F)(F)C(F)(F)C(F)(F)C(F)(F)C(F)(F)F
Mus musculus [1]
  Liver weight: 1.08 g 10g-1
Mus musculus [2]
  Heart weight: 39 mg 10g-1
Mus musculus [3]
  Activity: 66%
Mus musculus [4]
  Body weight: 32.4 g
Mus musculus [5]
  Body weight: 30.7 g
